According to ChEMBL document CHEMBL1131139, “Synthesis and antibacterial activity of ketolides (6-O-methyl-3-oxoerythromycin derivatives): a new class of antibacterials highly potent against macrolide-resistant and -susceptible respiratory pathogens” (1998):
Converted amounts (≈) assume the structure as drawn.

Key:
Type in all cases: functional
[1] = system: Enterococcus; assay: In vitro inhibitory activity against enterococci EryRc (13)
[2] = system: Mus musculus; assay: In Vivo evaluation for its effective dose against Streptococcus pneumoniae (032UC1)
In short: (§1)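 Male Charles River CD1 mice, 20-22 g, 10 per dose group, infected intraperitoneally with 0.5 mL diluted overnight broth culture (physiological buffer or 5% hog mucine) at 10-100 times the minimal lethal dose. Compound suspended in carboxymethylcellulose, 0.5 mL given orally immediately and 4 h postinfection. Survival followed 8-10 days; ED50 (unitary dose protecting 50% from death) by Litchfield-Wilcoxon probit method.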

[3] = system: Haemophilus; assay: In vitro inhibitory activity against Haemophilus AmpR (37)
[4] = system: Staphylococcus epidermidis; assay: In vitro inhibitory activity against Staphylococcus epidermidis (EryRi 012GO11i)
In short: (§2)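 Two-fold agar dilution on Mueller-Hinton agar (pH 7.4). Inoculum from overnight plate cultures suspended in Mueller-Hinton broth, adjusted to 10^9 CFU/mL, diluted 1:200 and spotted by multipoint inoculator at about 10^4 CFU/spot. Plates incubated 37 °C for 20 h. MIC taken as lowest concentration with no visible growth.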

[5] = system: Mus musculus; assay: In Vivo evaluation for its effective dose against Staphylococcus aureus (011GO25 EryRi.; in short: as §1
[6] = system: Mus musculus; assay: In Vivo evaluation for its effective dose against Haemophilus influenzae (351TO19 AmpR beta (-)); in short: as §1
[7] = system: Staphylococcus aureus; assay: In vitro inhibitory activity against Staphylococcus aureus (EryRc 011CB20); in short: as §2
[8] = system: Mus musculus; assay: In Vivo evaluation for its effective dose against Haemophilus influenzae (351GR1); in short: as §1
[9] = system: Haemophilus; assay: In vitro inhibitory activity against Haemophilus AmpS (43)
[10] = system: Mus musculus; assay: In Vivo evaluation for its effective dose against Staphylococcus aureus (011UC4).; in short: as §1
[11] = system: Streptococcus pneumoniae; assay: In vitro inhibitory activity against Streptococcus pneumoniae (EryRi 030SJ5i); in short: as §2
[12] = system: Streptococcus pneumoniae; assay: In vitro inhibitory activity against Streptococcus pneumoniae (032UC1); in short: as §2
[13] = system: Mus musculus; assay: In Vivo evaluation for its effective dose against Streptococcus pneumoniae (030MV2 EryRc); in short: as §1
[14] = system: Mus musculus; assay: In Vivo evaluation for its effective dose against Streptococcus pneumoniae (030Cr29 EryRc); in short: as §1
[15] = system: Staphylococcus aureus; assay: In vitro inhibitory activity against Staphylococcus aureus (EryRi 011GO25i); in short: as §2
[16] = system: Haemophilus influenzae; assay: In vitro inhibitory activity against Haemophilus influenzae (351HT3); in short: as §2
[17] = system: Staphylococcus sp.; assay: In vitro inhibitory activity against Staphylococci EryRc (23)
[18] = system: Streptococcus sp.; assay: In vitro inhibitory activity against Streptococci EryR (27)
[19] = In vitro inhibitory activity against Pneumococci EryRc (34)
[20] = system: Escherichia coli; assay: In vitro inhibitory activity against Escherichia coli (250 UC5); in short: as §2
[21] = system: Mus musculus; assay: In Vivo evaluation for its effective dose against Haemophilus influenzae (351RD7 AmpR beta (+)); in short: as §1
[22] = system: Streptococcus pneumoniae; assay: In vitro inhibitory activity against Streptococcus pneumoniae (EryRc 030SJ1); in short: as §2
[23] = system: Streptococcus sp.; assay: In vitro inhibitory activity against Streptococci EryRi (98)
[24] = system: Staphylococcus aureus; assay: In vitro inhibitory activity against Staphylococcus aureus (011UC4); in short: as §2
[25] = system: Mus musculus; assay: In Vivo evaluation for its effective dose against Streptococcus pneumoniae (030SJ6 EryRc); in short: as §1
[26] = system: Enterococcus; assay: In vitro inhibitory activity against enterococci EryRi (19)
[27] = system: Mus musculus; assay: In Vivo evaluation for its effective dose against Streptococcus pneumoniae (030RO1 EryRi); in short: as §1
[28] = system: Mus musculus; assay: In Vivo evaluation for its effective dose against Streptococcus pneumoniae (030SJ1 EryRc); in short: as §1
[29] = system: Haemophilus influenzae; assay: In vitro inhibitory activity against Haemophilus influenzae (351CB12); in short: as §2
[30] = system: Streptococcus pyogenes; assay: In vitro inhibitory activity against Streptococcus pyogenes (02A1UC1); in short: as §2
[31] = system: Staphylococcus sp.; assay: In vitro inhibitory activity against Staphylococci EryRi (65)
[32] = In vitro inhibitory activity against Pneumococci PenR (65)
[33] = system: Mus musculus; assay: In Vivo evaluation for its effective dose against Streptococcus pyogenes (02A1UC1); in short: as §1

**Q.** With `CC[C@H]1OC(=O)[C@H](C)[C@@H](O[C@H]2C[C@@](C)(OC)[C@@H](O)[C@H](C)O2)[C@H](C)[C@@H](O[C@@H]2O[C@H](C)C[C@H](N(C)C)[C@H]2O)[C@](C)(O)C[C@@H](C)C(=O)[C@H](C)[C@@H](O)[C@]1(C)O` [ERYTHROMYCIN] as the molecule, how does the MIC50 [1] read?
**A.** 40 µg/mL (≈ 54.5 µM)

**Q.** What about the MIC90 [1] of the same molecule?
**A.** 40 µg/mL (≈ 54.5 µM)

**Q.** And the ED50 [2]?
**A.** 18.3 mg/kg

**Q.** What about the MIC50 [3] of the same molecule?
**A.** 1.2 µg/mL (≈ 1.64 µM)

**Q.** What about the MIC90 [3] of the same molecule?
**A.** 10 µg/mL (≈ 13.6 µM)

**Q.** What about the MIC [4] of the same molecule?
**A.** 40 µg/mL (≈ 54.5 µM)

**Q.** And the ED50 [5]?
**A.** > 100 mg/kg

**Q.** What about the ED50 [6] of the same molecule?
**A.** 442 mg/kg

**Q.** And the MIC [7]?
**A.** 40 µg/mL (≈ 54.5 µM)

**Q.** And the ED50 [8]?
**A.** 346 mg/kg

**Q.** And the MIC50 [9]?
**A.** 1.2 µg/mL (≈ 1.64 µM)

**Q.** What about the MIC90 [9] of the same molecule?
**A.** 5 µg/mL (≈ 6.81 µM)

**Q.** What about the ED50 [10] of the same molecule?
**A.** 57 mg/kg

**Q.** What about the MIC [11] of the same molecule?
**A.** 40 µg/mL (≈ 54.5 µM)

**Q.** And the MIC [12]?
**A.** 0.08 µg/mL (≈ 0.109 µM)

**Q.** What about the ED50 [13] of the same molecule?
**A.** > 100 mg/kg

**Q.** What about the ED50 [14] of the same molecule?
**A.** > 100 mg/kg

**Q.** And the MIC [15]?
**A.** 40 µg/mL (≈ 54.5 µM)

**Q.** And the MIC [16]?
**A.** 2.5 µg/mL (≈ 3.41 µM)

**Q.** What about the MIC50 [17] of the same molecule?
**A.** 40 µg/mL (≈ 54.5 µM)

**Q.** And the MIC90 [17]?
**A.** 40 µg/mL (≈ 54.5 µM)

**Q.** And the MIC50 [18]?
**A.** 5 µg/mL (≈ 6.81 µM)

**Q.** What about the MIC90 [18] of the same molecule?
**A.** 40 µg/mL (≈ 54.5 µM)

**Q.** And the MIC50 [19]?
**A.** 40 µg/mL (≈ 54.5 µM)

**Q.** And the MIC90 [19]?
**A.** 40 µg/mL (≈ 54.5 µM)

**Q.** And the MIC [20]?
**A.** 40 µg/mL (≈ 54.5 µM)

**Q.** What about the ED50 [21] of the same molecule?
**A.** 326 mg/kg

**Q.** What about the MIC [22] of the same molecule?
**A.** 40 µg/mL (≈ 54.5 µM)

**Q.** What about the MIC50 [23] of the same molecule?
**A.** 20 µg/mL (≈ 27.3 µM)

**Q.** And the MIC90 [23]?
**A.** 40 µg/mL (≈ 54.5 µM)

**Q.** What about the MIC [24] of the same molecule?
**A.** 0.3 µg/mL (≈ 0.409 µM)

**Q.** And the ED50 [25]?
**A.** > 100 mg/kg

**Q.** And the MIC50 [26]?
**A.** 2.5 µg/mL (≈ 3.41 µM)

**Q.** And the MIC90 [26]?
**A.** 10 µg/mL (≈ 13.6 µM)

**Q.** What about the ED50 [27] of the same molecule?
**A.** > 100 mg/kg

**Q.** And the ED50 [28]?
**A.** > 100 mg/kg

**Q.** What about the MIC [29] of the same molecule?
**A.** 2.5 µg/mL (≈ 3.41 µM)

**Q.** What about the MIC [30] of the same molecule?
**A.** 0.08 µg/mL (≈ 0.109 µM)

**Q.** What about the MIC50 [31] of the same molecule?
**A.** 40 µg/mL (≈ 54.5 µM)

**Q.** What about the MIC90 [31] of the same molecule?
**A.** 40 µg/mL (≈ 54.5 µM)

**Q.** And the MIC50 [32]?
**A.** 0.6 µg/mL (≈ 0.818 µM)

**Q.** What about the MIC90 [32] of the same molecule?
**A.** 40 µg/mL (≈ 54.5 µM)

**Q.** What about the ED50 [33] of the same molecule?
**A.** 300 mg/kg

**Q.** What does the source list for `CCCN1C(=O)O[C@]2(C)[C@@H](CC)OC(=O)[C@H](C)C(=O)[C@H](C)[C@@H](O[C@@H]3O[C@H](C)C[C@H](N(C)C)[C@H]3O)[C@](C)(OC)C[C@@H](C)C(=O)[C@H](C)[C@@H]12`?
**A.** MIC [4]: 40 µg/mL (≈ 61.1 µM); MIC [7]: 40 µg/mL (≈ 61.1 µM); MIC [11]: 40 µg/mL (≈ 61.1 µM); MIC [12]: 0.04 µg/mL (≈ 0.0611 µM); MIC [15]: 5 µg/mL (≈ 7.64 µM); MIC [16]: 40 µg/mL (≈ 61.1 µM); MIC [20]: 40 µg/mL (≈ 61.1 µM); MIC [22]: 40 µg/mL (≈ 61.1 µM); MIC [24]: 1.2 µg/mL (≈ 1.83 µM); MIC [29]: 40 µg/mL (≈ 61.1 µM); MIC [30]: 0.15 µg/mL (≈ 0.229 µM)

**Q.** What does the source list for `CC[C@H]1OC(=O)[C@H](C)C(=O)[C@H](C)[C@@H](O[C@@H]2O[C@H](C)C[C@H](N(C)C)[C@H]2O)[C@](C)(OC)C[C@@H](C)C(=O)[C@H](C)[C@H]2N(N)C(=O)O[C@]12C`?
**A.** MIC [4]: 1.2 µg/mL (≈ 1.91 µM); MIC [7]: 40 µg/mL (≈ 63.7 µM); MIC [11]: 40 µg/mL (≈ 63.7 µM); MIC [12]: 0.08 µg/mL (≈ 0.127 µM); MIC [15]: 1.2 µg/mL (≈ 1.91 µM); MIC [16]: 10 µg/mL (≈ 15.9 µM); MIC [20]: 40 µg/mL (≈ 63.7 µM); MIC [22]: 40 µg/mL (≈ 63.7 µM); MIC [24]: 1.2 µg/mL (≈ 1.91 µM); MIC [29]: 10 µg/mL (≈ 15.9 µM); MIC [30]: 0.15 µg/mL (≈ 0.239 µM)
